Only some compounds are listed: those with a hit (about 2.3% of all), similar ones and a draw of the others.
CAL PDZ FP-1: human CAL PDZ-peptide interaction inhibition | inhibition, % at 20 µM | Q9HD26 | purified CAL PDZ, TMR-peptide fluorescence polarization, 1 h | 0.02% of 330,000 active;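 active = highest replicate inhibition of at least 40%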;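 note: plate controls were DMSO neutral control wells for no effect and unlabeled competitor peptide control wells for full effect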
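System: tagged CAL PDZ domain. Schedule: 1 h room-temperature incubation prior to read. Signal: fluorescence polarization (mP). Measure: percent inhibition from loss of millipolarization.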
SR-BI DiI-HDL act: enhances SR-BI lipid uptake from DiI-HDL. CHO ldlA[mSR-BI] cells, DiI-HDL uptake fluorescence, 3 h; 100 = double the neutral-control signal. activation, % at 12.5 µM. 0.096% of 320,000 active. AID 504775;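 active = mean replicate activation of at least 60% and every replicate at or above 60%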;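 note: 0% = median plate neutral-control signal and 100% = twice that signal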
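Material – SR-BI-overexpressing, LDLR-lacking CHO cells · Medium – BSA-supplemented, HEPES-buffered Ham's F12, pH 7.4 · Doses – single concentration · Times – compound with DiI-HDL co-incubation, 3 h at 37 °C · Measured by – bottom-read fluorescence, 550/595 nm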
ATG4B inh: blocks human ATG4B protease cleavage of LC3 substrate; inhibition, % at 8.33 µM; 0.51% of 340,000 active; ATG4B cleavage of LC3-PLA2, NBD-HPC fluorescence, 1 h; AID 504462; in the data active = inhibition above about 40%
CAL PDZ FP-2: blocks peptide binding to the human CAL PDZ domain. Q9HD26. purified CAL PDZ, TMR-peptide fluorescence polarization, 1 h. 0.92% of 300,000 active. inhibition, % at 24.9 µM;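 active = mean inhibition of at least 30% with at least half of replicates also reaching 30%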;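 note: 0% = DMSO neutral control and 100% = excess unlabeled competitor peptide PRC23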
SR-BI DiI inh: inhibitors of mouse SR-BI mediated HDL lipid uptake; ldlA[mSR-BI] CHO cells, DiI-HDL uptake fluorescence, 3 h; Q61009; 0.96% of 320,000 active; inhibition, % at 12.5 µM; AID 488896;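 active = mean replicate inhibition of at least 70% and a set share of replicates each scoring 70 or more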;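 note: 0% = median of neutral control wells and 100% = median of positive control wells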
Target sequence (Q61009 whole entry, looked up): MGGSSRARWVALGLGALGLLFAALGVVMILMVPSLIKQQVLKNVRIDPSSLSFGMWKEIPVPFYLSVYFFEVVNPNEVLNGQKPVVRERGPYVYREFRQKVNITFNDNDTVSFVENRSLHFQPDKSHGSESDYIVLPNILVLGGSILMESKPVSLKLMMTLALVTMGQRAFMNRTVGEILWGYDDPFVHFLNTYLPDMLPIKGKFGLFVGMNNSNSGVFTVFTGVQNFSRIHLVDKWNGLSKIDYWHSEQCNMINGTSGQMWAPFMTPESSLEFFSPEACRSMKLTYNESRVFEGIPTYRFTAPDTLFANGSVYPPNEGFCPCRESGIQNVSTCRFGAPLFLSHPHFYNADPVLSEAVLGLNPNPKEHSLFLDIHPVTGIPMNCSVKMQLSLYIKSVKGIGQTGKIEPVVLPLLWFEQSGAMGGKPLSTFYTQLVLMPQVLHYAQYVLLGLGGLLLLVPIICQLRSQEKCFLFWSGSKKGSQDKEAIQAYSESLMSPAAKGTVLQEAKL
ATG4B conf: ATG4B (human) inhibition, single-dose confirmed; AID 504757; ATG4B protease fluorescent substrate cleavage assay; 92% of 320 active; shares compounds with ATG4B inh; inhibition, % at 8.33 µM; in the data active = inhibition above about 39%
PLA2 ctr: counter-screen for ATG4B inhibitors: human phospholipase A2 | shares compounds with ATG4B inh | purified PLA2, NBD-C6-HPC fluorescence, 45 min | inhibition, % at 8.33 µM | 66% of 1,600 active | AID 588402; in the data active = inhibition above about 50%
* hit, by the source's call; nt = not tested or not shown.

SMILES	CAL PDZ FP-1	SR-BI DiI-HDL act	ATG4B inh	CAL PDZ FP-2	SR-BI DiI inh	PLA2 ctr	others
COc1ccc(Br)cc1CNC(=O)CN1C(=O)C(c2ccccc2)Oc2cccnc21 (configuration not stated)	-1.0	-40.0	59.0*	nt	40.0	66.7*
CCc1ccccc1NC(=O)c1ccc(NCCc2ccccc2)c([N+](=O)[O-])c1	0.3	-24.2	42.5*	-1.7	24.2	34.9
COc1ccc(NC(=O)c2cc(-c3ccccc3Cl)on2)cc1	-0.9	20.7	0.6	-4.8	-20.6	nt
Cc1ccc(C(=O)c2c(NC(=O)c3ccccc3C)sc(C)c2C)cc1	-1.6	-21.2	63.2*	5.4	21.2	49.7
C=CC(=O)Nc1cccc(N(C)c2ccnc(Nc3ccc(N4CCN(C)CC4)cc3)n2)c1	1.5	-5.2	1.1	-0.7	5.2	nt
Cc1ccc(Oc2cc(NC(=O)CCCn3nc([N+](=O)[O-])cc3C)cc([N+](=O)[O-])c2)cc1	0.7	-6.3	67.4*	-2.5	6.3	64.6*
O=C1NC(=O)C(=Cc2ccc(Cl)cc2Cl)S1	-1.5	2.2	4.6	0.4	-2.2	nt
CCOC(=O)C1CCN(c2nc3c(C)cccn3c(=O)c2/C=C(\C#N)S(=O)(=O)c2ccccc2)CC1	-1.9	29.6	16.7	-4.2	-29.6	nt
Cc1nn(CCCC(=O)Nc2cc(Oc3ccccc3)cc([N+](=O)[O-])c2)c(C)c1[N+](=O)[O-]	-0.6	-32.9	53.2*	-1.7	32.9	63.0*
O=[N+]([O-])c1ccc(Nc2c3ccccc3nc3ccccc23)cc1	-0.5	-30.9	58.3*	0.7	30.9	59.7*
CC(C)(C)c1ccccc1N=Cc1ccc2ccccc2n1	0.9	3.5	53.9*	-1.6	-3.5	35.4	ATG4B conf=73.6*
COc1ccc(CC(=O)N2CCN(c3ccccc3)CC2)cc1	nt	-32.3	-7.3	-2.2	32.3	nt
O=C(CSc1ccc(Cl)cc1)Nc1ccccc1Oc1ccccc1	0.1	4.6	40.3*	-6.0	-4.6	15.3
CCCOc1ccc(-c2nc(SCc3ccccc3)[nH]c(=O)c2C#N)cc1OC	-1.1	-13.3	52.4*	2.9	13.3	85.0*
Cc1cc(SCC(=O)Nc2cccnc2Cl)nc2ccccc12	-0.5	-31.3	-9.6	-4.7	31.3	nt
COc1cc(C(=O)NCCc2ccc(S(=O)(=O)N3CCCC3)cc2)cc(OC)c1OC	-0.7	6.2	-6.7	nt	-6.2	nt
Cn1c(O)c(/C=N/NC(=O)c2cc3ccccc3cc2O)c2ccccc21	-2.8	nt	31.5	-8.7	nt	nt
O=c1c2cc3c(cc2[nH]c(=S)n1C1CCN(Cc2ccccc2)CC1)OCO3	-1.0	22.2	58.9*	-2.0	-22.2	62.1*
CC(C)(C)OC(=O)N(CCc1ccccc1)Cc1cccc(OCc2cccc(NC(=O)c3ccccc3)c2)c1	1.4	-10.2	nt	0.5	10.2	nt
O=C(Nc1ccc(N2CCN(C(=O)c3ccco3)CC2)cc1)c1ccc([N+](=O)[O-])cc1Cl	-2.2	-58.7	-2.5	-1.3	58.7	nt
CC(/C=C/c1ccc2c(c1)OCO2)=N/NC(=O)c1ccncc1	-0.6	-6.4	-7.9	nt	6.4	nt
O=C(NNc1nccc(C(F)(F)F)n1)Nc1cccc(Cl)c1	-0.4	25.8	-0.8	0.7	-25.8	nt
O=C1NC(=O)/C(=C\c2ccccc2Oc2ccc(F)c(F)c2)S1	-1.6	18.5	56.8*	-2.3	-18.5	48.5
Cc1c(Cl)cccc1NC(=S)NCCc1ccc(F)cc1	-1.2	-10.2	70.5*	4.0	10.2	77.4*
COc1ccc(-c2cc(C(=O)Nc3ccccc3)on2)cc1	-1.4	-9.1	3.8	nt	9.1	nt
